Data from ChEMBL document CHEMBL4808165, “Design of Thioether Cyclic Peptide Scaffolds with Passive Permeability and Oral Exposure” (J Med Chem, 2021).
≈ marks a conversion by molar mass, not a printed value. Positions of bridges follow the written chain, without caps; N, C: chain ends. Non-standard residues stand in square brackets, D forms with d. Residues, ends and D or L forms follow the SMILES beside them. NMeF = CN[C@@H](Cc1ccccc1)C(=O)O; NMeNle = CCCC[C@H](NC)C(=O)O; Nle = CCCC[C@H](N)C(=O)O

Assays:
[1] = Clearance in Sprague-Dawley rat liver microsomes measured up to 30 mins in presence of NADPH by HPLC-MS/MS analysis; type: ADME, Microsome; details: read-out: CLH
[2] = 1-Octanol/phosphate buffered-saline distribution coefficient, logD of compound at pH 7.4 measured after 4 hrs by LC-MS analysis; type: physicochemical
How it was run: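 PBS pH 7.4 and 1-octanol, each pre-saturated with the other. 10 mM DMSO stock, dispensed with an internal reference compound in triplicate and dried. Residue shaken in octanol plus buffer for at least 4 h, then centrifuged to separate phases. Both phases quantified by LC-MS/MS. Log D taken from the phase peak-area ratio, normalised to internal standard.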

[3] = Clearance in human liver microsomes measured up to 30 mins in presence of NADPH by HPLC-MS/MS analysis; type: ADME, Microsome; details: read-out: CLH
How it was run: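 Human liver microsomes at 1.25 mg/mL protein in phosphate buffer pH 7.4. Test article at 10 μM, shaken at 37 °C. Reaction started with 2 mM NADPH/4 mM MgCl₂. Aliquots taken at 0, 5, 15 and 30 min and quenched with acetonitrile containing glibenclamide. Parent remaining measured by LC-MS/MS. Elimination rate constant converted to in vitro clearance.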

[4] = Clearance in Sprague-Dawley rat at 5 mg/kg, po or 0.5 mg/kg, iv measured up to 24 hrs by HPLC-MS/MS analysis; type: ADME, organism-based; details: in vivo
How it was run: (§1)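 Rat dosing in PEG300:20% Solutol/PBS (10:25:65). IV into a jugular cannula at 0.5 mg/kg (1 mg/kg for some analogues), 1 mL/kg. PO by gavage at 5 mg/kg from a 0.5 mg/mL solution. Blood drawn via jugular cannula at 5 min (IV only), 15 min, 0.5, 1, 2, 4, 7 and 24 h. Plasma analysed by HPLC-MS/MS. Parameters from noncompartmental analysis.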

[5] = Cmax in Sprague-Dawley rat systemic circulation at 5 mg/kg, po or 0.5 mg/kg, iv measured up to 24 hrs by HPLC-MS/MS analysis; type: ADME, organism-based; parameters: dose 5 mg/kg, time <=24; how it was run: as §1
[6] = Oral bioavailability in Sprague-Dawley rat at 5 mg/kg measured up to 24 hrs by HPLC-MS/MS analysis; type: ADME, organism-based; details: in vivo; how it was run: as §1
[7] = AUC in Sprague-Dawley rat systemic circulation at 5 mg/kg, po or 0.5 mg/kg, iv measured up to 24 hrs by HPLC-MS/MS analysis; type: ADME, organism-based; parameters: dose 5 mg/kg, time <=24; how it was run: as §1
[8] = Volume of distribution at steady state in Sprague-Dawley rat at 5 mg/kg, po or 0.5 mg/kg, iv measured up to 24 hrs by HPLC-MS/MS analysis; type: ADME, organism-based; details: in vivo, read-out: Vdss; how it was run: as §1
[9] = Half life in Sprague-Dawley rat at 5 mg/kg, po or 0.5 mg/kg, iv measured up to 24 hrs by HPLC-MS/MS analysis; type: ADME, organism-based; details: in vivo; how it was run: as §1
[10] = Aqueous solubility of the compound at pH 6.8; type: physicochemical; details: buffer
How it was run: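 Thermodynamic (equilibrium) solubility. 10 mM DMSO stock dried down, then pH 6.8 phosphate buffer added to a target of 1 mM. Shaken at 1350 rpm at ambient temperature for 16–24 h. Supernatant centrifuged twice, diluted 200-fold and quantified by RapidFire-MS/MS against a 4-point calibration curve.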

[11] = Apparent permeability across apical to basolateral membrane in MDCKII-LE cells measured after 120 mins by RapidFire-MS analysis; type: ADME, cell-based, Canis lupus familiaris; details: dog, MDCK
How it was run: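 MDCK-LE (low efflux) cells seeded at about 265,000 cells/cm² on Transwells and cultured 4 days. Apical-to-basal transport run in triplicate at 10 μM in HBSS/10 mM HEPES pH 7.4 with 0.02% BSA, 120 min at 37 °C without shaking. Bestatin used as integrity marker. Donor and acceptor quantified by MS against glyburide internal standard. Papp and % recovery calculated.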

[12] = AUC in Sprague-Dawley rat hepatic portal vein circulation at 5 mg/kg, po or 0.5 mg/kg, iv measured up to 24 hrs by HPLC-MS/MS analysis; type: ADME, organism-based; parameters: dose 5 mg/kg, time <=24
[13] = Cmax in Sprague-Dawley rat hepatic portal vein circulation at 5 mg/kg, po or 0.5 mg/kg, iv measured up to 24 hrs by HPLC-MS/MS analysis; type: ADME, organism-based; parameters: dose 5 mg/kg, time <=24

Structure (SMILES) | microsomal CLint [1] [µL/min/mg] | logD at 4 h [2] | microsomal CLint [3] [µL/min/mg] | clearance [4] [mL/min/kg] | Cmax [5] [nM] | bioavailability [6] [%] | AUC at 24 h [7] [µM·h] | Vd [8] [L/kg] | half-life [9] [min] | solubility [10] [µM] | Papp A→B at 2 h [11] [×10⁻⁶ cm/s] | AUC at 24 h [12] [µM·h] | Cmax [13] [nM]
CCCC[C@@H]1NC(=O)C2CCCN2C(=O)[C@H](CCCC)NC(=O)[C@H](Cc2ccccc2)NC(=O)CSC[C@H](C(=O)NC)NC(=O)[C@H](CCCC)NC1=O (stereo not given in full) | ≥ 350 | 3.1 | ≥ 350 | 222 | 1.7 | < 1 | 0.0006 | 2 | 12 | 200 (≈ 152 µg/mL) | 0.6 | – | –
CCCC[C@@H]1NC(=O)[C@H](CCCC)NC(=O)[C@H]2CCCN2C(=O)[C@H](CCCC)NC(=O)[C@H](Cc2ccccc2)NC(=O)CSC[C@H](C(=O)NC)NC(=O)[C@H](CCCC)NC1=O | ≥ 480 | 3.7 | ≥ 480 | 72 | – | < 1 | – | 0.2 | 4.8 | 9 (≈ 7.84 µg/mL) | 0.2 | – | –
CCCC[C@@H]1NC(=O)[C@H](CCCC)NC(=O)[C@H](CCCC)NC(=O)[C@@H](Cc2ccccc2)NC(=O)CSC[C@H](C(=O)NC)NC(=O)[C@H](CCCC)NC1=O | ≥ 350 | 3.6 | ≥ 350 | – | – | – | – | – | – | 5 (≈ 3.87 µg/mL) | 0.4 | – | –
CCCC[C@@H]1NC(=O)[C@H](Cc2ccccc2)N(C)C(=O)CSC[C@H](C(=O)NC)N(C)C(=O)[C@H](CCCC)NC(=O)[C@H](CCCC)N(C)C(=O)[C@H](CCCC)NC1=O | ≥ 350 | 4.1 | ≥ 350 | 86 | 114 | 20 | 0.258 | 2.1 | 54 | 12 (≈ 9.79 µg/mL) | 8 | 0.173 | 140
CCCC[C@@H]1NC(=O)[C@H](CCCC)N(C)C(=O)[C@H](CCCC)NC(=O)[C@H](CCCC)N(C)C(=O)[C@@H](Cc2ccccc2)NC(=O)CSC[C@H](C(=O)NC)NC1=O | ≥ 350 | 4.2 | ≥ 350 | – | – | – | – | – | – | 18 (≈ 14.4 µg/mL) | 1.5 | – | –
CCCC[C@@H]1NC(=O)[C@H](CCCC)N(C)C(=O)[C@H](CCCC)NC(=O)[C@H](Cc2ccccc2)N(C)C(=O)[C@H]([C@@H](C)O)NC(=O)[C@H](CCCC)N(C)C(=O)[C@@H](Cc2ccccc2)NC(=O)CSC[C@@H](C(=O)NC)NC1=O | ≥ 120 | 5.2 | ≥ 120 | 28.4 | 161 | 13 | 0.372 | – | – | < 4 | < 0.35 | – | –
CCCC[C@@H]1NC(=O)[C@H](CCCC)N(C)C(=O)[C@H](CCCC)NC(=O)[C@H](CCCC)N(C)C(=O)[C@H](CCCC)NC(=O)[C@H](CCCC)N(C)C(=O)[C@@H](Cc2ccccc2)NC(=O)CSC[C@@H](C(=O)NC)NC1=O | ≥ 120 | 6 | ≥ 120 | 33 | 411 | 54 | 1.27 | – | – | < 4 | < 0.35 | – | –
CCCC[C@@H]1NC(=O)[C@H](Cc2ccccc2)NC(=O)CSC[C@H](C(=O)NC)NC(=O)[C@H](CCCC)NC(=O)[C@H](CCCC)NC(=O)[C@H](CCCC)NC1=O | ≥ 350 | 3.6 | ≥ 350 | 702 | – | < 1 | – | – | 18 | < 4 | 0.6 | – | –
CCCC[C@@H]1NC(=O)[C@H](Cc2ccccc2)NC(=O)CSC[C@H](C(=O)NC)NC(=O)[C@H](CCCC)N(C)C(=O)[C@H](CCCC)NC(=O)[C@H](CCCC)N(C)C1=O | ≥ 350 | 4.6 | ≥ 350 | 8.9 | 1030 | 19 | 2.29 | 1 | 228 | 5 (≈ 4.01 µg/mL) | 3.9 | 1.86 | 819
CCCC[C@@H]1NC(=O)[C@H](Cc2ccccc2)N(C)C(=O)CSC[C@H](C(=O)NC)N(C)C(=O)[C@H](CCCC)NC(=O)[C@H](CCCC)N(C)C(=O)C2CCCN2C1=O (stereo not given in full) | ≥ 350 | 3.6 | ≥ 350 | 72 | 152 | 6 | 0.092 | 1.3 | 18 | 216 (≈ 173 µg/mL) | 6.3 | – | –
CCCC[C@@H]1NC(=O)[C@H](Cc2ccccc2)N(C)C(=O)[C@@H]2CCCN2C(=O)[C@H](CCCC)N(C)C(=O)[C@H](Cc2ccccc2)NC(=O)CSC[C@@H](C(=O)NC)NC(=O)[C@H](CCCC)N(C)C1=O ({CH2CO}-F[NMeNle]P[NMeF][Nle][NMeNle]C-NHMe; thioether N-7) | ≥ 480 | 4.9 | ≥ 480 | 19 | 1950 | 84 | 1.31 | 1.1 | 90 | 9 (≈ 8.53 µg/mL) | 2.3 | – | –
CCCC[C@@H]1NC(=O)[C@H](CCCC)N(C)C(=O)[C@@H]2CCCN2C(=O)[C@H](CCCC)N(C)C(=O)[C@H](Cc2ccccc2)NC(=O)CSC[C@@H](C(=O)NC)NC(=O)[C@H](CCCC)N(C)C1=O ({CH2CO}-F[NMeNle]P[NMeNle][Nle][NMeNle]C-NHMe; thioether N-7) | ≥ 480 | 4.8 | ≥ 480 | 35 | 868 | 86 | 2.13 | 1.2 | 36 | 9 (≈ 8.22 µg/mL) | 6.4 | – | –
CCCC[C@@H]1NC(=O)[C@H](CCCC)NC(=O)[C@H](CCCC)N(C)C(=O)[C@@H]2CCCN2C(=O)[C@H](CCCC)N(C)C(=O)[C@H](Cc2ccccc2)NC(=O)CSC[C@@H](C(=O)NC)NC1=O ({CH2CO}-F[NMeNle]P[NMeNle][Nle][Nle]C-NHMe; thioether N-7) | ≥ 480 | 4.7 | ≥ 480 | 106 | 18 | 1 | 0.01 | 4.4 | 42 | 9 (≈ 8.09 µg/mL) | 0.8 | – | –
CCCC[C@@H]1NC(=O)[C@H](Cc2ccccc2)NC(=O)CSC[C@@H](C(=O)NC)NC(=O)[C@H](CCCC)N(C)C(=O)[C@H](CCCC)N(C)C(=O)[C@H](CCCC)N(C)C(=O)[C@H](CCCC)NC(=O)[C@H](CCCC)N(C)C1=O ({CH2CO}-F[Nle][NMeNle][Nle][NMeNle][NMeNle][NMeNle]C-NHMe; thioether N-8) | ≥ 120 | 6.1 | ≥ 120 | 12 | 436 | 17 | 1.08 | – | – | < 4 | < 0.35 | – | –
